# Reference: ChEMBL document CHEMBL3763118, “Trioxolane-Mediated Delivery of Mefloquine Limits Brain Exposure in a Mouse Model of Malaria” (ACS Med Chem Lett, 2015)
# Active and inactive are the calls of the source. The rule behind the calls is not given here.
# Experiments:
# Plasmodium falciparum = test: Antiplasmodium activity against Plasmodium falciparum W2 by flow cytometry; format: functional, organism-based
# Method in brief: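 Activity against P. falciparum, reported as EC50, the mean of three or six separate determinations.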
# [1] = Stability in human plasma after 120 mins by LC/MS analysis; format: ADME, cell-free; conditions: read-out: Stability
# Method in brief: (§1)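 Compounds were incubated at 37 °C in human plasma or whole blood for 240 min (120 min in some plasma cases). The value is the percent of parent remaining.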
# Plasmodium berghei [2] = test: Antimalarial activity against Plasmodium berghei infected in Swiss-Webster mouse assessed as mouse survival at 9.5 mg/kg qd for 4 days administered via oral gavage; format: functional, organism-based
# Method in brief: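 Female Swiss-Webster mice (n = 5 per arm) were inoculated with 10^6 P. berghei parasites. Oral gavage once daily for 4 days, starting on the day of inoculation; doses were equimolar across compounds. Parasitemia, morbidity and survival were followed daily for 28 days, with euthanasia as the protocol required.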
# [3] = Ratio of drug level in human blood to plasma; format: ADME, cell-free; conditions: whole blood and plasma
# Plasmodium chabaudi [4] = test: Antimalarial activity against Plasmodium chabaudi infected in Balb/c mouse assessed as parastemia at 16.5 mg/kg, ip measured 4 day postinoculation (reference value: 4.6 +/- 0.5 %); format: functional
# Method in brief: (§2)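 Mice infected with P. chabaudi received one i.p. dose on day 4 postinoculation. Parasitemia (%) was measured on days 4, 7 and 13 postinoculation and reported as mean ± SEM. Animals in poor health were sacrificed on day 8 as the protocol required.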
# Plasmodium chabaudi [5] = test: Antimalarial activity against Plasmodium chabaudi infected in Balb/c mouse assessed as parastemia at 8 mg/kg, ip measured 4 day postinoculation (reference value: 4.6 +/- 0.5 %); format: functional; method in brief: as §2
# [6] = Stability in human plasma after 240 mins by LC/MS analysis; format: ADME, cell-free; conditions: read-out: Stability; method in brief: as §1
# [7] = Stability in human blood after 240 mins by LC/MS analysis; format: ADME; conditions: whole blood, read-out: Stability; method in brief: as §1
# Plasmodium chabaudi [8] = test: Antimalarial activity against Plasmodium chabaudi infected in Balb/c mouse assessed as parastemia at 50 mg/kg, ip measured 4 day postinoculation (reference value: 4.6 +/- 0.5 %); format: functional; method in brief: as §2
# Plasmodium chabaudi [9] = test: Antimalarial activity against Plasmodium chabaudi infected in Balb/c mouse assessed as parastemia at 8 mg/kg, ip measured 7 day postinoculation (reference value: 34 +/- 2.3 %); format: functional; method in brief: as §2
# Plasmodium chabaudi [10] = test: Antimalarial activity against Plasmodium chabaudi infected in Balb/c mouse assessed as parastemia at 16.5 mg/kg, ip measured 7 day postinoculation (reference value: 34 +/- 2.3 %); format: functional; method in brief: as §2
# Plasmodium chabaudi [11] = test: Antimalarial activity against Plasmodium chabaudi infected in Balb/c mouse assessed as parastemia at 50 mg/kg, ip measured 7 day postinoculation (reference value: 34 +/- 2.3 %); format: functional; method in brief: as §2
# Plasmodium chabaudi [12] = test: Antimalarial activity against Plasmodium chabaudi infected in Balb/c mouse assessed as parastemia at 16.5 mg/kg, ip measured 13 day postinoculation; format: functional; method in brief: as §2
# Plasmodium chabaudi [13] = test: Antimalarial activity against Plasmodium chabaudi infected in Balb/c mouse assessed as parastemia at 50 mg/kg, ip measured 13 day postinoculation; format: functional; method in brief: as §2
# Brain = test: Prodrug activation in Plasmodium chabaudi infected Balb/c mouse brain assessed as mefloquine level at 50 mg/kg, ip at 24 hrs by LC-MS/MS analysis; format: organism-based; conditions: in vivo
# Method in brief: (§3)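 Infected mice (P. chabaudi) each got one i.p. dose of 50 mg/kg of the trioxolane conjugate. Blood and brain were collected over 24 h. Plasma and brain were analysed for intact conjugate and for released mefloquine.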
# Plasma [14] = test: Prodrug activation in Plasmodium chabaudi infected Balb/c mouse plasma assessed as mefloquine level at 50 mg/kg, ip at 24 hrs by LC-MS/MS analysis; format: organism-based; conditions: in vivo; method in brief: as §3
# Plasma [15] = test: Prodrug activation in Plasmodium chabaudi infected Balb/c mouse plasma assessed as mefloquine level at 50 mg/kg, ip at 30 mins by LC-MS/MS analysis; format: organism-based; conditions: in vivo, 0.5 h; method in brief: as §3
# [16] = Tmax in Plasmodium chabaudi infected Balb/c mouse plasma at 50 mg/kg, ip by LC-MS/MS analysis; format: ADME, organism-based; method in brief: as §3
# [17] = Terminal half life in Balb/c mouse at 50 mg/kg, ip by LC-MS/MS analysis; format: ADME, organism-based; conditions: in vivo, read-out: beta t1/2 (converted)
# Method in brief: (§4)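 Noncompartmental plasma PK after one i.p. dose of 50 mg/kg in uninfected mice and in P. chabaudi-infected mice. Parameters are terminal t1/2, tmax, Cmax, AUCinf, CL/F, Vz/F, MRTlast and MRTinf. F is the fraction of drug reaching systemic exposure after the i.p. dose.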
# [18] = Tmax in Balb/c mouse at 50 mg/kg, ip by LC-MS/MS analysis; format: ADME, organism-based; conditions: in vivo; method in brief: as §4
# [19] = Cmax in Balb/c mouse at 50 mg/kg, ip by LC-MS/MS analysis; format: ADME, organism-based; set-up: dose 50 mg/kg, route intraperitoneal; conditions: in vivo; method in brief: as §4
# [20] = AUC (infinity) in Balb/c mouse at 50 mg/kg, ip by LC-MS/MS analysis; format: ADME, organism-based; set-up: dose 50 mg/kg, time infinity, route intraperitoneal; conditions: in vivo; method in brief: as §4
# [21] = Apparent oral clearance in Balb/c mouse at 50 mg/kg, ip by LC-MS/MS analysis; format: ADME, organism-based; conditions: in vivo; method in brief: as §4
# [22] = Apparent volume of distribution during terminal phase in Balb/c mouse at 50 mg/kg, ip by LC-MS/MS analysis; format: ADME, organism-based; conditions: in vivo, read-out: Vz/F; method in brief: as §4
# [23] = Mean residence time (last) in Balb/c mouse at 50 mg/kg, ip by LC-MS/MS analysis; format: ADME, organism-based; conditions: in vivo; method in brief: as §4
# [24] = Mean residence time (infinity) in Balb/c mouse at 50 mg/kg, ip by LC-MS/MS analysis; format: ADME, organism-based; conditions: in vivo; method in brief: as §4
# [25] = Terminal half life in Plasmodium chabaudi infected Balb/c mouse at 50 mg/kg, ip by LC-MS/MS analysis; format: ADME, organism-based; conditions: in vivo, read-out: beta t1/2 (converted); method in brief: as §4
# [26] = Tmax in Plasmodium chabaudi infected Balb/c mouse at 50 mg/kg, ip by LC-MS/MS analysis; format: ADME, organism-based; conditions: in vivo; method in brief: as §4
# [27] = Cmax in Plasmodium chabaudi infected Balb/c mouse at 50 mg/kg, ip by LC-MS/MS analysis; format: ADME, organism-based; set-up: dose 50 mg/kg, route intraperitoneal; conditions: in vivo; method in brief: as §4
# [28] = AUC (infinity) in Plasmodium chabaudi infected Balb/c mouse at 50 mg/kg, ip by LC-MS/MS analysis; format: ADME, organism-based; set-up: dose 50 mg/kg, route intraperitoneal, time infinity; conditions: in vivo; method in brief: as §4
# [29] = Apparent oral clearance in Plasmodium chabaudi infected Balb/c mouse at 50 mg/kg, ip by LC-MS/MS analysis; format: ADME, organism-based; conditions: in vivo; method in brief: as §4
# [30] = Apparent volume of distribution during terminal phase in Plasmodium chabaudi infected Balb/c mouse at 50 mg/kg, ip by LC-MS/MS analysis; format: ADME, organism-based; conditions: in vivo, read-out: Vz/F; method in brief: as §4
# [31] = Mean residence time (last) in Plasmodium chabaudi infected Balb/c mouse at 50 mg/kg, ip by LC-MS/MS analysis; format: ADME, organism-based; conditions: in vivo; method in brief: as §4
# [32] = Mean residence time (infinity) in Plasmodium chabaudi infected Balb/c mouse at 50 mg/kg, ip by LC-MS/MS analysis; format: ADME, organism-based; conditions: in vivo; method in brief: as §4
# Plasmodium chabaudi [33] = test: Antimalarial activity against Plasmodium chabaudi infected in Balb/c mouse assessed as parastemia at 10 mg/kg, ip administered as single dose measured 4 day postinoculation (reference value: 4.6 +/- 0.5 %); format: functional
# Plasmodium berghei [34] = test: Antimalarial activity against Plasmodium berghei infected in Swiss-Webster mouse assessed as decrease in parasitemia at 10 mg/kg qd for 4 days administered via oral gavage; format: functional, organism-based
# Method in brief: (§5)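 Female Swiss-Webster mice (n = 5 per arm) inoculated with 10^6 P. berghei parasites. Compound or vehicle given by oral gavage once daily for 4 days, starting on the day of inoculation. Parasitemia, morbidity and mortality recorded daily over 28 days; mice euthanized as required by study protocol.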
# Plasmodium berghei [35] = test: Antimalarial activity against Plasmodium berghei infected in Swiss-Webster mouse assessed as mouse survival upto day 28 at 10 mg/kg qd for 4 days administered via oral gavage; format: functional, organism-based; method in brief: as §5
# Plasmodium chabaudi [36] = test: Antimalarial activity against Plasmodium chabaudi infected in Balb/c mouse assessed as parastemia at 10 mg/kg, ip administered as single dose measured 7 day postinoculation (reference value: 34 +/- 2.3 %); format: functional
# [37] = Tmax in Plasmodium chabaudi infected Balb/c mouse plasma at 10 mg/kg, ip by LC-MS/MS analysis; format: ADME, organism-based
# Method in brief: (§6)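 P. chabaudi-infected mice given a single 10 mg/kg i.p. dose. Blood and brain were sampled over 24 h and analysed for drug concentrations. Plasma concentration–time course used; brain levels reported at three time points.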
# [38] = Drug level in Plasmodium chabaudi infected Balb/c mouse brain at 10 mg/kg, ip at 24 hrs by LC-MS/MS analysis; format: ADME, organism-based; conditions: read-out: Drug uptake; method in brief: as §6
# Plasmodium chabaudi [39] = test: Antimalarial activity against Plasmodium chabaudi infected in Balb/c mouse assessed as parastemia at 10 mg/kg, ip measured 13 day postinoculation; format: functional
smiles,measurement,setting,value
CC(C)(N)CNC(=O)O[C@H]1CCC[C@@]2(C1)OOC1(O2)C2CC3CC(C2)CC1C3 (some centres undefined),EC50,Plasmodium falciparum,2.7 nM
same,remaining at 2 h,[1],97%
same,Activity,Plasmodium berghei [2],Active
CC(C)(N)CNC(=O)C[C@H]1CC[C@]2(CC1)OOC1(O2)C2CC3CC(C2)CC1C3 (some centres undefined),EC50,Plasmodium falciparum,2.5 nM
same,blood plasma ratio,[3],1.5
C[C@@H]1CC[C@H]2[C@@H](C)C(=O)O[C@@H]3O[C@@]4(C)CC[C@@H]1[C@]32OO4 [ARTEMISININ],EC50,Plasmodium falciparum,9.3 nM
O=C(O[C@H]1CCC[C@@]2(C1)OOC1(O2)C2CC3CC(C2)CC1C3)N1CCCC[C@@H]1[C@@H](O)c1cc(C(F)(F)F)nc2c(C(F)(F)F)cccc12 (some centres undefined),Activity,Plasmodium chabaudi [4],4.5%
same,Activity,Plasmodium chabaudi [5],4.8%
same,EC50,Plasmodium falciparum,3 nM
same,remaining at 4 h,[6],94%
same,remaining at 4 h,[7],85%
same,blood plasma ratio,[3],0.7
same,Activity,Plasmodium chabaudi [8],5.4%
same,Activity,Plasmodium chabaudi [9],33%
same,Activity,Plasmodium chabaudi [10],0.7%
same,Activity,Plasmodium chabaudi [11],0%
same,Activity,Plasmodium chabaudi [12],0.65%
same,Activity,Plasmodium chabaudi [13],0%
same,Drug metabolism,Brain,250 ng/mL
same,Drug metabolism,Plasma [14],metabolite_detected
same,Drug metabolism,Plasma [15],metabolite_notdetected
same,Tmax,[16],0.5 h
same,half-life,[17],8.41 h
same,Tmax,[18],1 h
same,Cmax,[19],3620 ng/mL
same,AUC(0-inf),[20],34100 ng·h/mL
same,CL/F,[21],24.5 mL/min/kg
same,Vd/F,[22],17.8 L/kg
same,MRT last,[23],6.93 h
same,MRT inf,[24],11 h
same,half-life,[25],8.6 h
same,Tmax,[26],2 h
same,Cmax,[27],1570 ng/mL
same,AUC(0-inf),[28],13600 ng·h/mL
same,CL/F,[29],61.2 mL/min/kg
same,Vd/F,[30],45.5 L/kg
same,MRT last,[31],6.43 h
same,MRT inf,[32],10.6 h
"O[C@@H](c1cc(C(F)(F)F)nc2c(C(F)(F)F)cccc12)[C@H]1CCCCN1 (racemic) [(S,R)-MEFLOQUINE]",Activity,Plasmodium chabaudi [33],4.8%
same,EC50,Plasmodium falciparum,2.5 nM
same,remaining at 4 h,[6],97%
same,remaining at 4 h,[7],95%
same,blood plasma ratio,[3],1.6
same,inhibition,Plasmodium berghei [34],Active
same,Activity,Plasmodium berghei [35],Active
same,Activity,Plasmodium chabaudi [36],0.02%
same,Tmax,[37],5 min
same,concentration at 24 h,[38],1400 ng/mL
same,Activity,Plasmodium chabaudi [39],0%
